Measured values as given in ChEMBL document CHEMBL1133760, “4-(3-Chloro-4-methoxybenzyl)aminophthalazines: synthesis and inhibitory activity toward phosphodiesterase 5” (J Med Chem, 2000).
Structures can show the parent of a compound that is named as a salt. One block for each compound: values may come before it.

What was measured:
Sus scrofa = species on record: Sus scrofa; test: Vasorelaxant effect was evaluated on isolated porcine coronary arteries precontracted with PGF-2 alpha; assay type: functional
Procedure, shortened: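 Endothelium-intact porcine coronary artery strips were held in Krebs-Henseleit (37 °C, pH 7.4, 95% O2-5% CO2) at 1 g resting tension. Endothelium was verified by 10^-8 M bradykinin relaxation after 50 mM KCl contraction. Strips were contracted with 10^-5 M PGF2α, then given cumulative compound additions. Relaxation was expressed as % of the PGF2α contraction. EC50 came from log concentration curves, as the mean of two experiments.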

[1] = Pharmacokinetic parameter, tmax after 0.3 mg/kg po administration in rats; assay type: ADME, organism-based; parameters: dose 0.3 mg/kg, route oral; settings: rat, in vivo
Procedure, shortened: (§1)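 Rats received a 0.3 mg/kg dose intravenously or orally, with n = 4 per route. Plasma pharmacokinetic parameters were then derived.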

[2] = Pharmacokinetic parameter, t1/2 after 0.3 mg/kg iv administration in rats; assay type: ADME, organism-based; parameters: dose 0.3 mg/kg, route intravenous; settings: rat, in vivo; procedure, shortened: as §1
PDE II [3] = target: T1, PDE II (Sus scrofa, UniProt F1SUV3); test: Inhibition of phosphodiesterase 2 (PDE2) from porcine platelets, range 0.841-1.15; settings: in the assay text read “porcine adrenal” for “porcine platelets”
Procedure, shortened: (§2)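 Two-step radioisotopic PDE activity assay (modified) with 1 µM [3H]cGMP as substrate. Enzymes were isolated from porcine tissues, and PDE5 was purified by DEAE-Toyopearl 650S chromatography. Inhibitors were diluted from DMSO into assay buffer over 10^-10 to 10^-6 M, with 1% (v/v) DMSO final. IC50 came from log concentration-inhibition curves (at least four points), as the mean of three experiments.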

Phosphodiesterase 4A [4] = target: T2, Phosphodiesterase 4A (Sus scrofa, UniProt O77823); test: Inhibition of phosphodiesterase 4 (PDE4) from porcine liver, range 1.01-1.36; procedure, shortened: as §2
T2 sequence (O77823 whole entry): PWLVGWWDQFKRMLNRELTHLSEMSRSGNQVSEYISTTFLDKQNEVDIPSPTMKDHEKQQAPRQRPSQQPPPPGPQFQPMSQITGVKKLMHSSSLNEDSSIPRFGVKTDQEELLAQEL

[5] = Inhibition of phosphodiesterase 1 (PDE1) from porcine adrenal tissue, range 20.0-34.4; parameters: species or system Sus scrofa; settings: in the assay text read “porcine aorta” for “porcine adrenal tissue”; procedure, shortened: as §2
Phosphodiesterase 3A [6] = target: T3, Phosphodiesterase 3A (Sus scrofa, UniProt Q9XSW7); test: Inhibition of phosphodiesterase 3 (PDE3) from porcine platelets, range 11.4-26.9; procedure, shortened: as §2
T3 sequence (Q9XSW7 whole entry): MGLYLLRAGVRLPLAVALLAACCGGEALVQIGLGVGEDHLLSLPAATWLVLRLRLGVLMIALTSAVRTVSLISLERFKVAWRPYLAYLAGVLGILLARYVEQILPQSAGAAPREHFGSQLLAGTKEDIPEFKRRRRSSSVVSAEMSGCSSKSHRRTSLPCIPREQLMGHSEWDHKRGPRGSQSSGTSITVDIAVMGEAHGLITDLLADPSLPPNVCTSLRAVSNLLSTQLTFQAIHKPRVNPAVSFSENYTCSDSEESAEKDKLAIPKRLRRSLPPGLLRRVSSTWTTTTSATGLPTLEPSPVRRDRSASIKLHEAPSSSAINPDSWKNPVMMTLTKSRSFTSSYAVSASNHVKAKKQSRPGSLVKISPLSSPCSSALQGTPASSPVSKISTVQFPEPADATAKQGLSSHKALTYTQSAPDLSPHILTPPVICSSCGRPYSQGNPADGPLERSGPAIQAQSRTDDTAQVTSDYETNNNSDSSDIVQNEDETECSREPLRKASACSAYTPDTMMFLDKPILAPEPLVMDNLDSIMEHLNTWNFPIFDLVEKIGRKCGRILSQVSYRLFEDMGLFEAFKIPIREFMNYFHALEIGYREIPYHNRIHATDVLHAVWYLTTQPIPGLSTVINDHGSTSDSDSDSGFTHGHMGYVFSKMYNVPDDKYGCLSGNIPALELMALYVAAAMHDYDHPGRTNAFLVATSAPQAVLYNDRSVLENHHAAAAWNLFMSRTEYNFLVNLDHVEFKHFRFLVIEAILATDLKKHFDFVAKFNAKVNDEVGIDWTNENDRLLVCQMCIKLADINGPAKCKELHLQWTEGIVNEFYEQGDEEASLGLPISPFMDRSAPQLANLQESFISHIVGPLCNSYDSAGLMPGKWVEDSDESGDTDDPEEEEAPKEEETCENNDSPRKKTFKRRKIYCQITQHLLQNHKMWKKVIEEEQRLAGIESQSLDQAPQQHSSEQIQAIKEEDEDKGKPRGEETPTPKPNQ

[7] = Pharmacokinetic parameter, Cmax (plasma conc.) after 0.3 mg/kg po administration in rats; assay type: ADME, organism-based; parameters: dose 0.3 mg/kg, route oral; settings: rat; procedure, shortened: as §1
[8] = Pharmacokinetic parameter, Bioavailability (F) after 0.3 mg/kg po administration in rats; assay type: ADME, organism-based; settings: rat, in vivo, read-out: BA; procedure, shortened: as §1
[9] = Pharmacokinetic parameter, AUC (area under curve) after 0.3 mg/kg iv administration in rats; assay type: ADME, organism-based; parameters: dose 0.3 mg/kg, route intravenous; settings: rat, in vivo; procedure, shortened: as §1
[10] = Pharmacokinetic parameter, AUC (area under curve) after 0.3 mg/kg po administration in rats; assay type: ADME, organism-based; parameters: dose 0.3 mg/kg, route oral; settings: rat, in vivo; procedure, shortened: as §1
[11] = Inhibition of phosphodiesterase 1 (PDE1) from porcine adrenal tissue, range 51.1-108; parameters: species or system Sus scrofa; settings: in the assay text read “porcine aorta” for “porcine adrenal tissue”; procedure, shortened: as §2
Phosphodiesterase 3A [12] = target: T3, Phosphodiesterase 3A; test: Inhibition of phosphodiesterase 3 (PDE3) from porcine platelets, range 31.8-60.7
[13] = Inhibition of phosphodiesterase 1 (PDE1) from porcine adrenal tissue; assay type: tissue-based, Sus scrofa; settings: in the assay text read “porcine aorta” for “porcine adrenal tissue”; procedure, shortened: as §2
Phosphodiesterase 4A [14] = target: T2, Phosphodiesterase 4A; test: Inhibition of phosphodiesterase 4 (PDE4) from porcine liver, range 10.4-16.3
Procedure, shortened: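 PDE4 isolated from porcine liver; activity measured by a modified two-step radioisotopic assay. Compounds dissolved in DMSO and diluted in assay buffer to 10^-10 to 10^-6 M, with 1% (v/v) final DMSO. IC50 taken from logarithmic concentration-inhibition curves of at least four points, as the mean of three experiments.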

PDE II [15] = target: T1, PDE II; test: Inhibition of phosphodiesterase 2 (PDE2) from porcine adrenal
Phosphodiesterase 4A [16] = target: T2, Phosphodiesterase 4A; test: Inhibition of phosphodiesterase 4 (PDE4) from porcine liver; procedure, shortened: as §2
Phosphodiesterase 3A [17] = target: T3, Phosphodiesterase 3A; test: Inhibition of phosphodiesterase 3 (PDE3) from porcine platelets; procedure, shortened: as §2
[18] = Inhibition of phosphodiesterase 1 (PDE1) from porcine adrenal tissue, range 26.5-36.7; parameters: species or system Sus scrofa; settings: in the assay text read “porcine aorta” for “porcine adrenal tissue”; procedure, shortened: as §2

EC50 (Sus scrofa): 780 nM
Compound: COc1ccc(CNc2nnc(N3CCC(O)CC3)c3ccc(Cl)cc23)cc1Cl

EC50 (Sus scrofa): 100 nM
Compound: COc1ccc(CNc2nnc(N3CCN(CCO)CC3)c3ccc(C#N)cc23)cc1Cl

EC50 (Sus scrofa): 30 nM
Compound: COc1ccc(CNc2nnc(N3CCC(O)CC3)c3ccc([N+](=O)[O-])cc23)cc1Cl

EC50 (Sus scrofa): 130 nM
Compound: COc1ccc(CNc2nnc(N3CCC(C)(O)CC3)c3ccc(C#N)cc23)cc1Cl

EC50 (Sus scrofa): 100 nM
Compound: COc1ccc(CNc2nnc(N3CCC(OC)CC3)c3ccc(C#N)cc23)cc1Cl

EC50 (Sus scrofa): 50 nM
Compound: COc1ccc(CNc2nnc(N3CC[S+]([O-])CC3)c3ccc(C#N)cc23)cc1Cl

EC50 (Sus scrofa): 120 nM
Compound: COc1ccc(CNc2nnc(N3CCC(O)CC3)c3ccc(C(F)(F)F)cc23)cc1Cl

Tmax [1]: 15 min
EC50 (Sus scrofa): 13 nM
half-life [2]: 132 min
IC50 (PDE II [3]): 984 nM
IC50 (Phosphodiesterase 4A [4]): 1170 nM
IC50 [5]: 26.2 µM
IC50 (Phosphodiesterase 3A [6]): 17.5 µM
Cmax [7]: 25.5 ng/mL
bioavailability [8]: 19.5%
AUC [9]: 166 ng·h/mL
AUC [10]: 32.4 ng·h/mL
Compound: COc1ccc(CNc2nnc(N3CCC(O)CC3)c3ccc(C#N)cc23)cc1Cl.Cl

EC50 (Sus scrofa): 30 nM
Compound: COc1ccc(CNc2nnc(N3CCC(CCO)CC3)c3ccc(C#N)cc23)cc1Cl

EC50 (Sus scrofa): 13 nM
Compound: COc1ccc(CNc2nnc(N3CCC(=O)CC3)c3ccc(C#N)cc23)cc1Cl

EC50 (Sus scrofa): 130 nM
Compound: COc1ccc(CNc2nnc(N3CC=CCC3)c3ccc(C#N)cc23)cc1Cl

EC50 (Sus scrofa): 19 nM
Compound: COc1ccc(CNc2nnc(N3CCC(CO)CC3)c3ccc(C#N)cc23)cc1Cl

EC50 (Sus scrofa): 39 nM
Compound: COc1ccc(CNc2nnc(N3CCCCC3)c3ccc(C#N)cc23)cc1Cl

EC50 (Sus scrofa): 870 nM
Compound: COc1ccc(CNc2nnc(N3CCNCC3)c3ccc(C#N)cc23)cc1Cl

EC50 (Sus scrofa): 170 nM
Compound: COc1ccc(CNc2nnc(N3CCC(C(=O)O)CC3)c3ccc(C#N)cc23)cc1Cl

EC50 (Sus scrofa): 320 nM
Compound: COc1ccc(CNc2nnc(N3CCN(C)CC3)c3ccc(C#N)cc23)cc1Cl

IC50 [11]: 74.5 µM
IC50 (Phosphodiesterase 3A [12]): 44 µM
Compound: OCCN(CCO)c1nc(N2CCCCC2)c2nc(N(CCO)CCO)nc(N3CCCCC3)c2n1 [DIPYRIDAMOLE]

IC50 [13]: > 100 µM
IC50 (Phosphodiesterase 4A [14]): 13 µM
Compound: Cc1[nH]c(=O)c(C#N)cc1-c1ccncc1 [MILRINONE]

IC50 (PDE II [15]): > 100 µM
IC50 [13]: > 100 µM
IC50 (Phosphodiesterase 4A [16]): 3.63 µM
IC50 (Phosphodiesterase 3A [17]): > 100 µM
Compound: COc1ccc(C2CNC(=O)C2)cc1OC1CCCC1 (stereo not drawn) [ROLIPRAM]

EC50 (Sus scrofa): 38 nM
Compound: CCCc1nn(C)c2c(=O)[nH]c(-c3cc(S(=O)(=O)N4CCN(C)CC4)ccc3OCC)nc12 [SILDENAFIL CITRATE]

IC50 (Phosphodiesterase 4A [16]): > 100 µM
IC50 (Phosphodiesterase 3A [17]): > 100 µM
IC50 [18]: 31.2 µM
Compound: CCCOc1ccccc1-c1nc2[nH]nnc2c(=O)[nH]1 [ZAPRINAST]
